What was measured:
[1] = Antioxidant activity against CuSO4-induced LDL-oxidation assessed as increase in lag phase of conjugated diene formation by 1.5 times measured every 10 mins for 8 hrs by spectrophotometry analysis
[2] = Antioxidant activity against copper-induced LDL-oxidation assessed as length of lag phase of oxidative procedure of LDL at 0.1 to 10 uM measured every 10 mins for 8 hrs by spectrophotometry relative to 5 uM of copper; type: functional
In short: (§1)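 Copper oxidation of LDL: LDL isolated by NaBr density ultracentrifugation (1.019–1.063 g/mL) and dialysed in 0.01 M PBS pH 7.4 under N2 at 4 °C. 20 µL of 16.6 µM CuSO4 is added to 160 µL LDL (125 µg protein/mL) with compound (0.1–10 µM) or PBS at 30 °C. A234 is read every 10 min for 8 h. R is the compound lag phase divided by the control lag phase.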

[3] = Antioxidant activity against copper-induced LDL-oxidation assessed as length of lag phase of oxidative procedure of LDL at 0.1 to 10 uM measured every 10 mins for 8 hrs by spectrophotometry relative to 1 uM of copper; type: functional
In short: as §1

[4] = Antioxidant activity in BAEC assessed as protection against air-oxidized LDL-induced cell death at 10 uM pretreated for 24 hrs before air-oxidized LDL challenge measured after 16 hrs by lactate dehydrogenase release assay (reference value: 22.76 +/- 1.53 %); type: functional, Bos taurus
[5] = Antioxidant activity against APPH-induced LDL-oxidation assessed as length of lag phase of oxidative procedure of LDL at 0.1 to 10 uM measured every 10 mins for 8 hrs by spectrophotometry relative to 1 uM of APPH; type: functional
In short: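 AAPH oxidation of LDL: LDL isolated by NaBr density ultracentrifugation (1.019–1.063 g/mL) and dialysed in 0.01 M PBS pH 7.4 under N2 at 4 °C. 160 µL LDL (125 µg protein/mL) is mixed with 20 µL of 2 mM AAPH and compound (0.1–10 µM) at 30 °C. Conjugated dienes are read at 234 nm every 10 min for 8 h. R is the lag phase with compound divided by the control lag phase.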

Compound | ED50 [1] | Activity [2] | Ratio [3] | Activity [4] | Activity [5]
CCc1ccc2[nH]c3c(c2c1)CCNC3c1ccc(OC)c(OC)c1 (stereo not drawn) | 10 µM | 1.1 | 1 | – | –
CCc1ccc2[nH]c3c(c2c1)CCNC3c1ccc(OC)c(OC)c1OC (stereo not drawn) | 9 µM | 1.2 | 1 | – | –
CCc1ccc2[nH]c3c(c2c1)CCN(C(=O)OCc1ccccc1)C3c1ccc(OCc2ccccc2)c(OCc2ccccc2)c1 (stereo not drawn) | 8 µM | 1.3 | 1.1 | – | –
CCCN1CCc2c([nH]c3ccc(CC)cc23)C1c1ccc(OC)cc1 (stereo not drawn) | 3 µM | 1.7 | 1 | – | –
CCCN1CCc2c([nH]c3ccc(CC)cc23)C1c1cccc(OC)c1 (stereo not drawn) | 4 µM | 1.6 | 1.2 | 15.32% | –
CCc1ccc2[nH]c3c(c2c1)CCNC3c1cc(OC)c(OC)c(OC)c1 (stereo not drawn) | 10 µM | 1.1 | 1 | – | –
CCc1ccc2[nH]c3c(c2c1)CCNC3c1ccc(OCc2ccccc2)c(OCc2ccccc2)c1 (stereo not drawn) | 7 µM | 1.4 | 1 | – | 1
CCCN1CCc2c([nH]c3ccc(CC)cc23)C1c1ccc(OC)c(OC)c1 (stereo not drawn) | 2 µM | 1.8 | 1.1 | – | –
CCCCCN1CCc2c([nH]c3ccc(CC)cc23)C1c1cccc(OC)c1 (stereo not drawn) | 9 µM | 1.2 | 1 | – | –
COc1cccc(C2NCCc3c2[nH]c2ccc(OCc4ccccc4)cc32)c1 (stereo not drawn) | 5 µM | 1.5 | 1.1 | – | –
CCCCCCCCCN1CCc2c([nH]c3ccc(CC)cc23)C1c1cccc(OC)c1 (stereo not drawn) | 9 µM | 1.2 | 1 | – | –
CCCN1CCc2c([nH]c3ccc(CC)cc23)C1c1cc(C(C)(C)C)c(O)c(C(C)(C)C)c1 (stereo not drawn) | < 0.1 µM | > 5 | 2.7 | 13.21% | 2.6
CCc1ccc2[nH]c3c(c2c1)CCNC3c1cc(C(C)(C)C)c(O)c(C(C)(C)C)c1 (stereo not drawn) | < 0.1 µM | > 5 | 2.8 | 13.26% | 2.7
CCCN1CCc2c([nH]c3ccc(CC)cc23)C1c1ccc(O)c(O)c1 (stereo not drawn) | < 0.1 µM | > 5 | 2.7 | 13.19% | 2.7
CCCN1CCc2c([nH]c3ccc(CC)cc23)C1c1ccccc1OC (stereo not drawn) | 4 µM | 1.6 | 1 | – | –
CCc1ccc2[nH]c3c(c2c1)CCN(C)C3c1cccc(OC)c1 (stereo not drawn) | 1 µM | 1.9 | 1 | – | –

Compound | ED50 [1] | Activity [2] | Ratio [3] | Activity [4] | Activity [5]
CCc1ccc2[nH]c3c(c2c1)CCNC3c1ccccc1OC (stereo not drawn) | 7 µM | 1.4 | 1.2 | – | –
CCc1ccc2[nH]c3c(c2c1)CCNC3c1ccc(OC)cc1 (stereo not drawn) | 9 µM | 1.2 | 1 | – | –
CCCN1CCc2c([nH]c3ccc(CC)cc23)C1c1cccc(OCc2ccccc2)c1 (stereo not drawn) | 0.1 µM | 4.2 | 2.2 | 13.42% | 2.3
CCc1ccc2[nH]c3c(c2c1)CCNC3c1cccc(O)c1 (stereo not drawn) | < 0.1 µM | > 5 | 2.7 | 13.31% | 2.6
CCCN1CCc2c([nH]c3ccc(CC)cc23)C1c1ccc2c(c1)OCCO2 (stereo not drawn) | 9 µM | 1.2 | 1 | – | –
CCCN1CCc2c([nH]c3ccc(CC)cc23)C1c1cc(OC)c(OC)c(OC)c1 (stereo not drawn) | 2 µM | 1.8 | 1.2 | – | –
CCc1ccc2[nH]c3c(c2c1)CCNC3c1cccc(OCc2ccccc2)c1 (stereo not drawn) | 7 µM | 1.4 | 1 | 13.29% | 1
CCc1ccc2[nH]c3c(c2c1)CCNC3c1cccc(OC)c1 (stereo not drawn) | 9 µM | 1.2 | 1.1 | – | –
CCc1ccc2[nH]c3c(c2c1)CCNC3c1ccc2c(c1)OCCO2 (stereo not drawn) | 10 µM | 1.1 | 1 | – | –
CCCN1CCc2c([nH]c3ccc(CC)cc23)C1c1ccc(OCc2ccccc2)c(OCc2ccccc2)c1 (stereo not drawn) | 3 µM | 1.8 | 1.3 | – | –
CCc1ccc2[nH]c3c(c2c1)CCNC3c1ccc(O)c(O)c1 (stereo not drawn) | < 0.1 µM | > 5 | 2.8 | 13.3% | 2.6
CCc1ccc2[nH]c3c(c2c1)CCN(C(=O)OCc1ccccc1)C3c1cccc(OCc2ccccc2)c1 (stereo not drawn) | 10 µM | 1 | 1 | – | –
CCCN1CCc2c([nH]c3ccc(CC)cc23)C1c1cccc(O)c1 (stereo not drawn) | < 0.1 µM | > 5 | 2.8 | 13.2% | 2.7
CCCN1CCc2c([nH]c3ccc(OCc4ccccc4)cc23)C1c1cccc(OC)c1 (stereo not drawn) | 0.1 µM | 4.4 | 2.4 | 13.22% | 2.4
CCC(=O)N1CCc2c([nH]c3ccc(CC)cc23)C1c1cccc(OC)c1 (stereo not drawn) | 9 µM | 1.2 | 1 | – | –
CCCN1CCc2c([nH]c3ccc(O)cc23)C1c1cccc(OC)c1 (stereo not drawn) | 0.2 µM | 3.2 | 1.9 | 14.02% | 2.1

— ChEMBL document CHEMBL1781937, “Antioxydant activity of β-carboline derivatives in the LDL oxidation model” (2011)
